Change in amplitude response, Activity and SP data for 10 molecules are collected here from ChEMBL document CHEMBL1123529, “Analogues of substance P. Peptides containing D-amino acid residues in various positions of substance P and displaying agonist or receptor selective antagonist effects” (1986).

Several values for one entry are separate records, joined by “and”; a condition that tells them apart may be missing. Equal entries are not always repeated. Where a SMILES comes first, the peptide text is derived from it. [ ]: non-standard residue; d: D form. The star is where a group is joined. Cbz = O=C(OCc1ccccc1)*

Test [1] has as its target Substance-P receptor (Rattus norvegicus) (UniProt P14600). Description: Antagonistic activity against Substance P receptor in rat spinal cord at concentration of 5 uM.
The target of test [2] is Metabotropic glutamate receptor 3 (Rattus norvegicus) (UniProt P31422). In words: Antagonistic activity against Glutamate receptor in rat spinal cord at concentration of 50 uM. It counts as functional, tissue-based. The method in brief:
(§1)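 Neonatal hemisectioned spinal cord from Wistar rats (Alderley Park strain, 2-7 days old), anaesthetised with intraperitoneal urethane (25% w/v, […]) and then decapitated. Cord superfused with oxygenated medium at 1 mL/min. Agonist (SP, SP(6-11), glutamate or carbachol) applied as 2-mL doses in the superfusate. Antagonist superfused for at least 15 min before agonists were retested. Read-out: % change in ventral root–cord DC potential response amplitude.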

Test [3] addresses Substance-P receptor (Cavia porcellus) (UniProt P30547). Description: Antagonistic activity against Substance P receptor in guinea pig ileum at concentration of 5 uM. Type of test: functional, tissue-based. The method in brief: (§2)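 Distal ileum from Dunkin-Hartley guinea pigs (300-350 g, both sexes) in a Krebs organ bath at 37 °C, gassed with 95% O2/5% CO2. Agonist (SP or SP(6-11)) dose-response curves run on a 3-min cycle with 1-min contact, with and without antagonist. Dose ratio = agonist EC50 with antagonist / EC50 alone. At least two preparations per compound; ratios below 2 taken as insignificant.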

The target of test [4] is Substance-P receptor (Rattus norvegicus) (UniProt P14600). Description: Antagonistic activity against Substance P(6-11) receptor in rat spinal cord at concentration of 5 uM.
Substance-P receptor (Rattus norvegicus), sequence (P14600 whole entry, looked up): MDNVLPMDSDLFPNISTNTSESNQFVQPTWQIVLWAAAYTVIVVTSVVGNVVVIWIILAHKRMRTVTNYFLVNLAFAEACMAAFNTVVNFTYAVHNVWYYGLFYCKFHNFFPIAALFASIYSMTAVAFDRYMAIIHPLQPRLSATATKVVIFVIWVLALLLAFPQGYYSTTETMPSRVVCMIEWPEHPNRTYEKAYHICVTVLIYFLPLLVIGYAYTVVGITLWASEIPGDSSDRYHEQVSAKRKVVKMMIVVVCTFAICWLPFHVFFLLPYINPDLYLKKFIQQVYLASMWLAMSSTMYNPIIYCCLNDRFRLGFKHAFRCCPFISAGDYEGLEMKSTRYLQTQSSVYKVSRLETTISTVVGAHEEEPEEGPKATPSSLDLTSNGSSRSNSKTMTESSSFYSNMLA
Test [5] has as its target Substance-P receptor (Cavia porcellus) (UniProt P30547). In words: Antagonistic activity against Substance P(6-11) receptor in guinea pig ileum at concentration of 5 uM. It counts as functional, tissue-based. An outline of the steps:
as §2

The target of test [6] is Substance-P receptor (Rattus norvegicus) (UniProt P14600). Description: Antagonistic activity against Substance P receptor in rat spinal cord at concentration of 50 uM.
Test [7] shares this target. Description: Antagonistic activity against Substance P(6-11) receptor in rat spinal cord at concentration of 10 uM.
Test [8] shares this target. In words: Antagonistic activity against Substance P(6-11) receptor in rat spinal cord at concentration of 50 uM.
Test [9] concerns the target Substance-P receptor (Cavia porcellus) (UniProt P30547). In words: Evaluated in vitro for percent agonist activity in guinea pig ileum (substance P receptor). Type of test: functional, tissue-based.
The target in test [10] is Metabotropic glutamate receptor 3 (Rattus norvegicus) (UniProt P31422). In words: Antagonistic activity against Glutamate receptor in rat spinal cord at concentration of 10 uM. Type of test: functional, tissue-based. The method in brief:
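Cord superfused with oxygenated medium at 1 mL/min. Agonist (SP, SP(6-11), glutamate or carbachol) applied as 2-mL doses in the superfusate. Antagonist superfused for at least 15 min before agonists were retested. Read-out: % change in ventral root–cord DC potential response amplitude.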

Test [11] concerns the target Substance-P receptor (Cavia porcellus) (UniProt P30547). Description: Antagonistic activity against Substance P(6-11) receptor in guinea pig ileum at concentration of 6.4 uM. It counts as functional, tissue-based. The method in brief:
as §2

Test [12] has the same target. In words: Antagonistic activity against Substance P(6-11) receptor in guinea pig ileum at concentration of 47 uM. It counts as functional, tissue-based. An outline of the steps: as §2
The target of test [13] is Substance-P receptor (Rattus norvegicus) (UniProt P14600). In words: Antagonistic activity against Substance P receptor in rat spinal cord at concentration of 25 uM.
The target in test [14] is Substance-P receptor (Cavia porcellus) (UniProt P30547). Description: Antagonistic activity against Substance P receptor in guinea pig ileum at concentration of 6.4 uM. It counts as functional, tissue-based. An outline of the steps: as §2
Substance-P receptor (Cavia porcellus), sequence (P30547 whole entry): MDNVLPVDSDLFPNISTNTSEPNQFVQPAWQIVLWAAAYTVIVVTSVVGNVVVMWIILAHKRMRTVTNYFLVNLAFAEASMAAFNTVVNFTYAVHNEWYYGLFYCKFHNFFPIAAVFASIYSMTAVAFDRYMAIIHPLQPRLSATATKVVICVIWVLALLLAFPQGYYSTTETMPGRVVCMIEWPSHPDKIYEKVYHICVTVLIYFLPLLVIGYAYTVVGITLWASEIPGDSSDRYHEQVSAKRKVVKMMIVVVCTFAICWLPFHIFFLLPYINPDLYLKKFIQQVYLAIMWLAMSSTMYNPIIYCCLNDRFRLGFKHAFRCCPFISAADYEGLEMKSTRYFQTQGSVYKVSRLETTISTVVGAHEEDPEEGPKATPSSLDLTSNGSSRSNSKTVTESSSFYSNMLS
The target is the same in test [15]. Description: Antagonistic activity against Substance P receptor in guinea pig ileum at concentration of 47 uM. Type of test: functional, tissue-based. The method in brief:
as §2

Test [16] has as its target Substance-P receptor (Rattus norvegicus) (UniProt P14600). Description: Antagonistic activity against Substance P(6-11) receptor in rat spinal cord at concentration of 25 uM.
Test [17] addresses Metabotropic glutamate receptor 3 (Rattus norvegicus) (UniProt P31422). In words: Antagonistic activity against Glutamate receptor in rat spinal cord at concentration of 25 uM. Type of test: functional, tissue-based. The method in brief:
as §1

The target is the same in test [18]. Description: Antagonistic activity against Glutamate receptor in spinal rat cord at concentration of 5 uM. It counts as functional. An outline of the steps:
as §1

Test [19] shares this target. In words: Antagonistic activity against Glutamate receptor in spinal rat cord at concentration of 25 uM. It counts as functional. An outline of the steps: as §1
Test [20] concerns the target Substance-P receptor (Cavia porcellus) (UniProt P30547). Description: Antagonistic activity against Substance P(6-11) receptor in guinea pig ileum at concentration of 10 uM. Type of test: functional, tissue-based. The method in brief:
as §2

Test [21] shares this target. In words: In vitro percent agonist activity in guinea pig ileum. Type of test: functional, tissue-based. An outline of the steps:
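Distal ileum from Dunkin-Hartley guinea pigs (300-350 g, either sex) in a 5-mL organ bath of Krebs solution at 37 °C, gassed with 95% O2/5% CO2. Dose-response curves were run on a 3-min cycle with 1-min agonist contact and washout. Agonist activity is expressed as a percentage of substance P.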

Test [22] has the same target. Description: Antagonistic activity against Substance P receptor in guinea pig ileum at concentration of 50 uM. It counts as functional, tissue-based. An outline of the steps:
as §2

For test [23] the target is unchanged. In words: Antagonistic activity against Substance P(6-11) receptor in guinea pig ileum at concentration of 50 uM. Type of test: functional, tissue-based. An outline of the steps:
as §2

Metabotropic glutamate receptor 3 (Rattus norvegicus), sequence (P31422 23-879 limits assumed): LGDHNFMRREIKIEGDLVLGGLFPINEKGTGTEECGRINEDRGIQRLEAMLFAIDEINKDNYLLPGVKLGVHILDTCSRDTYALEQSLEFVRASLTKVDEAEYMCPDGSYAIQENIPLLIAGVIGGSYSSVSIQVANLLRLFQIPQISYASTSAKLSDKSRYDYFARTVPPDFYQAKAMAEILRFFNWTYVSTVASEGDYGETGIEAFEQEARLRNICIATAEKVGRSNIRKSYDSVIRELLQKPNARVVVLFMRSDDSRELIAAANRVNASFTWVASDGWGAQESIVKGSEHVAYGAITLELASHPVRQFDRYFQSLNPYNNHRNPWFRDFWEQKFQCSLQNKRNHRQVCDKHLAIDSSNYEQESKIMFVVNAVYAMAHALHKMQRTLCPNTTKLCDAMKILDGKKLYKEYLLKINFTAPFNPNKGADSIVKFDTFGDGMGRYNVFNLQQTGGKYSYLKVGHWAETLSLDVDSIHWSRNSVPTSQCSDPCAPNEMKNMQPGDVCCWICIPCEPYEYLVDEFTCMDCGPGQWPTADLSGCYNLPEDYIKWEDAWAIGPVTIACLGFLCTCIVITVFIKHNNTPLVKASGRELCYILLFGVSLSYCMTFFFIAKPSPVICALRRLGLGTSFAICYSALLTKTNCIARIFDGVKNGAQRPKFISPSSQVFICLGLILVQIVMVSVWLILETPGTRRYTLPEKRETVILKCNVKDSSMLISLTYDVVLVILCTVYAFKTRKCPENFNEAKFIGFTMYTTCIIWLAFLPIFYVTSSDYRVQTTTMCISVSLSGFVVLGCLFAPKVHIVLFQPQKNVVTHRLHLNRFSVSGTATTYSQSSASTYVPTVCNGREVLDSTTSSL

As for `COC(=O)[C@@H](CCSC)NC(=O)[C@H](CC(C)C)NC(=O)[C@@H](Cc1c[nH]c2ccccc12)NC(=O)[C@H](Cc1c[nH]c2ccccc12)NC(=O)[C@@H](Cc1c[nH]c2ccccc12)NC(=O)[C@H](CCC(N)=O)NC(=O)[C@H](CCC(N)=O)NC(=O)[C@@H]1CCCN1C(=O)[C@H](CCCCNC(=O)OCc1ccccc1)NC(=O)[C@@H]1CCCN1C(=O)[C@@H](N)CCCN=C(N)N`, the Change in amplitude response in test [1] is 11%; in [2], -18%; in test [4], -13%; in [6], -29%; in test [7] it was -62%. Moreover, the Activity in test [3] and in test [5] was less than 2 dose ratio throughout.
On to `COC(=O)[C@@H](CCSC)NC(=O)[C@H](CC(C)C)NC(=O)CNC(=O)[C@H](Cc1ccccc1)NC(=O)[C@H](Cc1ccccc1)NC(=O)[C@@H](NC(=O)[C@H](NC(=O)[C@@H]1CCCN1C(=O)[C@H](CCCCNC(=O)OCc1ccccc1)NC(=O)[C@@H]1CCCN1C(=O)[C@H](CCCN=C(N)N)NC(=O)OCc1ccccc1)C(C)C)C(C)C`, for which the Change in amplitude response in [2] is -17%; in test [8] it was -21%; in test [10] it was -5%; in test [6], -13%; in [7], 31%. The molecule further returned an SP in test [9] of 0.001%.
Take `CSCC[C@@H](NC(=O)[C@H](CC(C)C)NC(=O)[C@@H](Cc1c[nH]c2ccccc12)NC(=O)[C@H](Cc1c[nH]c2ccccc12)NC(=O)[C@@H](Cc1c[nH]c2ccccc12)NC(=O)[C@H](CCC(N)=O)NC(=O)[C@H](CCC(N)=O)NC(=O)[C@@H]1CCCN1C(=O)[C@H](CCCCN)NC(=O)[C@@H]1CCCN1C(=O)[C@@H](N)CCCN=C(N)N)C(=O)O`: the Activity was found to be 2 dose ratio in test [11], 16.1 dose ratio in [12], 3.1 dose ratio in test [14] and 10.3 dose ratio in test [15]. The Change in amplitude response is 30% in [13], -55% in test [16] and 7% in [17]. In addition, in test [9], the SP stood at 0%.
With `COC(=O)[C@@H](CCSC)NC(=O)[C@H](CC(C)C)NC(=O)[C@@H](Cc1c[nH]c2ccccc12)NC(=O)[C@H](Cc1c[nH]c2ccccc12)NC(=O)[C@@H](Cc1c[nH]c2ccccc12)NC(=O)[C@H](CCC(N)=O)NC(=O)[C@H](CCC(N)=O)NC(=O)[C@@H]1CCCN1C(=O)[C@H](CCCCN)NC(=O)[C@@H]1CCCN1C(=O)[C@@H](N)CCCN=C(N)N`, the Change in amplitude response in [1] is 32%; in test [2], 27%; in test [8] it was -87%; in test [13], 21%; in test [4], -42%; in [18], -3%. Moreover, the Change in amplitude response in [16] was -87%; in test [19] it was 29%; in test [6] it was -19%. The Activity in [5] stood at 8.1 dose ratio.
Regarding `COC(=O)[C@@H](CCSC)NC(=O)[C@H](CC(C)C)NC(=O)CNC(=O)[C@@H](Cc1c[nH]c2ccccc12)NC(=O)[C@@H](Cc1c[nH]c2ccccc12)NC(=O)[C@H](CCC(N)=O)NC(=O)[C@H](CCC(N)=O)NC(=O)[C@@H]1CCCN1C(=O)[C@H](CCCCNC(=O)OCc1ccccc1)NC(=O)[C@@H]1CCCN1C(=O)[C@H](CCCN=C(N)N)NC(=O)OCc1ccccc1` (Cbz-RPK(Cbz)PQQ[dW][dW]GL[dM]-OMe), the Change in amplitude response in test [2] is 11%; in test [8], -75%; in test [16] it was -77%; in test [17], -13%; in [10], -3%; in [6], 8.3%. Also, the Change in amplitude response in [7] was -33%. For the same molecule, the Activity in test [20] was 90 dose ratio. Further, the SP in [9] was found to be 0%.
In the case of `COC(=O)[C@H](CCSC)NC(=O)[C@@H]1CCCN1C(=O)[C@H]1CCCN1C(=O)[C@H](Cc1ccccc1)NC(=O)[C@H](Cc1ccccc1)NC(=O)[C@H](CCC(N)=O)NC(=O)[C@H](CCC(N)=O)NC(=O)[C@@H]1CCCN1C(=O)[C@H](CCCCNC(=O)OCc1ccccc1)NC(=O)[C@@H]1CCCN1C(=O)[C@H](CCCN=C(N)N)NC(=O)OCc1ccccc1`, the Change in amplitude response is 12% in test [1]; -37% in test [2]; -86% in test [8]; -46% in test [4]; -9% in test [6]. The Activity in [3] and in [5] was less than 2 dose ratio throughout. The molecule further came in with an SP in [9] of 0%.
For `COC(=O)[C@@H](CCSC)NC(=O)[C@H](CC(C)C)NC(=O)[C@@H](Cc1c[nH]c2ccccc12)NC(=O)[C@H](Cc1c[nH]c2ccccc12)NC(=O)[C@@H](Cc1c[nH]c2ccccc12)NC(=O)[C@H](CCC(N)=O)NC(=O)[C@H](CCC(N)=O)NC(=O)[C@@H]1CCCN1C(=O)[C@H](CCCCNC(=O)OCc1ccccc1)NC(=O)[C@@H]1CCCN1C(=O)[C@H](CCCN=C(N)N)NC(=O)OCc1ccccc1`, the SP in [21] amounted to 0%.
`COC(=O)[C@H](CCSC)NC(=O)[C@@H]1CCCN1C(=O)[C@H]1CCCN1C(=O)[C@H](Cc1ccccc1)NC(=O)[C@H](Cc1ccccc1)NC(=O)[C@H](CCC(N)=O)NC(=O)[C@H](CCC(N)=O)NC(=O)[C@@H]1CCCN1C(=O)[C@@H](CCCCNC(=O)OCc1ccccc1)NC(=O)[C@H]1CCCN1C(=O)[C@@H](CCCN=C(N)N)NC(=O)OCc1ccccc1`: the Change in amplitude response in test [2] is 2%; in test [8] it was -100%; in test [4], -67%; in test [6] it was 29% and 39%. The values for the Activity in [22] and in [23] were 3 dose ratio and less than 2 dose ratio, respectively. The molecule further showed an SP in test [9] of 0%.
On to `CSCC[C@@H](NC(=O)[C@H](CC(C)C)NC(=O)[C@@H](Cc1c[nH]c2ccccc12)NC(=O)[C@H](Cc1c[nH]c2ccccc12)NC(=O)[C@@H](Cc1c[nH]c2ccccc12)NC(=O)[C@H](CCC(N)=O)NC(=O)[C@H](CCC(N)=O)NC(=O)[C@@H]1CCCN1C(=O)[C@H](CCCCNC(=O)OCc1ccccc1)NC(=O)[C@@H]1CCCN1C(=O)[C@H](CCCN=C(N)N)NC(=O)OCc1ccccc1)C(=O)O`, for which the Change in amplitude response is -12% in test [13], -49% in [16] and -40% in [17]. The SP in [9] was less than 2%.
On to `COC(=O)[C@H](CCSC)NC(=O)[C@@H](NC(=O)[C@H](NC(=O)[C@H](Cc1ccccc1)NC(=O)[C@H](Cc1ccccc1)NC(=O)[C@H](CCC(N)=O)NC(=O)[C@H](CCC(N)=O)NC(=O)[C@@H]1CCCN1C(=O)[C@H](CCCCNC(=O)OCc1ccccc1)NC(=O)[C@@H]1CCCN1C(=O)[C@H](CCCN=C(N)N)NC(=O)OCc1ccccc1)C(C)C)C(C)C`, for which the values for the Change in amplitude response in test [2], in [8] and in test [6] were -36%, -22% and -30%, respectively. In addition, the Activity in test [22] and in [23] was less than 2 dose ratio each time. For the same molecule, in [9], the SP worked out at 0%.
